Test system: STAT3 and RAF/MEK/ERK pathways in SAS xenograft tumors
Experiment: Western blot of SAS xenograft tumor lysates
Format: in vivo, mice
Details: day 12, 6 hours after final administration
How it was run: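 Male BALB/c nude mice (6 weeks old) bearing subcutaneous SAS oral tumours; test compound (50 or 60 mg/kg), a kinase inhibitor (10 mg/kg), the combination or vehicle given orally, 5 days on/2 off from day 1 (palpable tumours). Day 12: tumours (n = 3) excised 6 h after last dose, snap-frozen, lysed; immunoblot for pY705-STAT3, STAT3, pT202/Y204-ERK1/2, ERK1/2, survivin, β-actin.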

CNC(=O)c1cc(Oc2ccc(NC(=O)Nc3ccc(Cl)c(C(F)(F)F)c3)cc2)ccn1 [Sorafenib]
phospho‐ERK in tumor tissues: clearly reduced | phospho‐STAT3 in tumor tissues: clearly reduced | survivin in tumor tissues: moderately suppressed
